# According to ChEMBL document CHEMBL4513216, “Probing the Open Global Health Chemical Diversity Library for Multistage-Active Starting Points for Next-Generation Antimalarials” (ACS Infect Dis, 2020):
# Test: Toxicity liver stage against HepG2, at 10uM
# Assay type: cell-based
# Parameters: test concentration 10 uM, cell line HepG2-A16-CD81EGFP
# Conditions: human, HepG2-A16-CD81EGFP cells; read-out: INHIBITION
# Outline: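 Uninfected HepG2-A16-CD81EGFP cells, 3 × 10^3 per well, 1536-well, plated on prespotted compound at 10 μM final, parasite-free screening media added to match infected plates; puromycin 10 μM positive, DMSO 0.5% negative; run in parallel with 48 h PbLuc assay at 37 °C, 5% CO2; viability by CellTiter-Glo luminescence, normalized to controls.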
row,Structure (SMILES),cytotoxicity at 10 µM [%]
1,CS(=O)(=O)N1CCC(CNC(=O)c2cnccn2)CC1,0.503
2,Cc1cccc2c1nc1n2[C@@H](CNC(=O)C2CCOCC2)COC1,-1.47
3,COCC(=O)N1CCN(C(=O)C2CCCCC2)[C@@H](C(=O)OC)C1,1.08
4,COc1cnc(CSc2nnc(C)s2)cc1OCC(=O)NC1CCCC1,3.43
5,Cc1ccc(NC(=O)c2cnc(N3CCN(C)CC3)nc2C)cc1C,-7.8
6,CCCC(O)CN1CC(C)(C)CN(C(=O)c2ccc(SC)cc2)CC1=O (configuration not stated),-4
7,CCS(=O)(=O)N1CCC(OC)c2ccccc2N(CC(=O)NC)C(=O)C1 (configuration not stated),-1.42
8,O=c1[nH]cc(Nc2ccccc2)c(=O)[nH]1,15.6
9,CC(C)C[C@H](NC(=O)N1CCC(Cc2ccccc2)CC1)C(=O)O,-4.13
10,C[C@@H](O)CNC(=O)c1nc(CC(=O)Nc2ccccc2)no1,7.49
11,Cc1nn(C2CCS(=O)(=O)C2)c(O)c1Cc1ccc(Br)cc1 (configuration not stated),-41.6
12,COc1ccc(N2CCN(C(=O)c3nc(Cl)sc3C(C)C)CC2)cc1,3.17
13,Cc1noc(C2CN(CC(=O)NCC3CCCO3)C2)n1 (configuration not stated),-2.56
14,O=C(c1ccsc1)N1CC(c2nc(-c3ccc[nH]c3=O)no2)C1,-7.39
15,COc1nn(C)cc1C(=O)N1CCC(c2nnc(-c3ccsc3)o2)CC1,8.08
16,COC1(CNC(=O)c2ccc(Cl)c(Cl)c2)CCSC1 (configuration not stated),2.05
17,c1cnc(NCc2n[nH]c3c2CCN(Cc2ccncc2)C3)nc1,-3.83
18,Cc1cnc(N2CCC3(CC2)C(c2ccccc2)CC(=O)N3C)nc1 (configuration not stated),-4.35
19,CCN1C(=O)CCCC12CCCN(C(=O)c1ccoc1)C2 (configuration not stated),-5.83
20,CC(C)Nc1ncnc2c1CCNCC2,-1.43
21,Cc1cnc(N2C(=O)CSC2c2cccs2)s1 (configuration not stated),0.847
22,COC(=O)c1sc(C(F)(F)F)cc1OC,4.69
23,Cc1cccc(N(C)Cc2cc(=O)n3oc(C)cc3n2)c1,0.14

row,Structure (SMILES),cytotoxicity at 10 µM [%]
1,CN1CCCC1c1ccc(N2CCOCC2)cn1 (configuration not stated),-2.21
2,CC(=O)N1CCC(c2nccnc2-c2ccc(F)cc2)CC1,-2.22
3,CN1CCN(Cc2cscn2)CC(C(=O)N(C)C)C1 (configuration not stated),-5.61
4,COc1ccc(Cc2cccc(C3CCN(C)CC3)n2)cc1,0.153
5,CC1=NOC2(CCN(Cc3c[nH]c4ccccc34)CC2)C1,4.54
6,CC(C)C(C(N)=O)c1cccc(Cl)c1 (configuration not stated),3.82
7,Cc1nc(Cn2cnc3c(c(Br)nn3C)c2=O)cs1,8.84
8,CCN1CCN2CCCN(S(=O)(=O)c3ccc(C)cc3C)C2C1=O (configuration not stated),0.515
9,Cc1cc(NC(=O)N2CCN(C)CC2C)n(Cc2ccccc2)n1 (configuration not stated),11.4
10,Cc1cc(C)n(C2CCCN(C(=O)CN(C)c3cnccn3)C2)n1 (configuration not stated),3.36
11,CCCn1nnnc1COC(=O)C1Cc2cc(Cl)ccc2O1 (configuration not stated),-5.68
12,Cc1ccc(CNC(=O)NCc2nccn2C)c(OC(C)(C)C)c1,2.66
13,Cn1c(C2CC2)nc2c1CCN(Cc1nc3ccccc3s1)C2,-4.69
14,COCCSCC(=O)NCc1ccc(N(C)C)nc1,9.15
15,Cn1cc(N2CCCC(Nc3ccc4c(c3)CCCO4)C2=O)cn1 (configuration not stated),-6.79
16,Cc1oncc1C(=O)NCC(c1ccccc1Cl)N1CCOCC1 (configuration not stated),10.7
17,COCCn1nc(C(=O)N(C)Cc2ccc3ccccc3c2)ccc1=O,-131
18,CCNC(=O)NC(=O)CNC1(c2noc(C)n2)CCCC1,20.6
19,Cc1nc(C)n(CC2CCCN2CC(=O)NCCc2cccs2)n1 (configuration not stated),-0.749
20,O=C(NCCCn1ccnc1)Nc1ccn(CCc2ccccn2)n1,-0.386
21,CCc1nc(C2CCCN(c3nccc(C)n3)C2)no1 (configuration not stated),-2.69
22,COc1cccc(CNC(C)c2ccc(-n3ccnc3)cc2)c1O (configuration not stated),-47.4
23,CN(Cc1ccc([S+](C)[O-])cc1)c1ccc(Br)cn1 (configuration not stated),11.8

row,Structure (SMILES),cytotoxicity at 10 µM [%]
1,CN(Cc1cc2c(cc1OC(F)F)OCO2)Cc1nccn1C,-1.21
2,CC(C)(C)c1ccc(C2(C(=O)NCCCS(C)(=O)=O)CC2)cc1,-12.6
3,COc1ccc(CNC(=O)C2(C#N)CCCC2)cc1,-17.7
4,COc1ccc(C2CCCCCN2S(=O)(=O)N(C)C)cc1 (configuration not stated),-9.87
5,Cc1n[nH]c(C)c1C1CCCN1C(=O)NCC(=O)NC(C)(C)C (configuration not stated),-11.7
6,O=C(c1ccc[nH]1)N1CCc2nnc(Cn3cccn3)n2CC1,5.62
7,Cc1ncccc1NC(=O)[C@@H]1CCO[C@@H]2CCN(c3ccncn3)C[C@H]21,5.59
8,Cc1nc(CN2C(=O)CC[C@@H]3[C@H]2CCN3C(=O)C2CCOCC2)cs1,-81.3
9,CCOCC(=O)N1CC[C@@H]2O[C@@H](C)C[C@H]2C1,-69.2
10,CCN(Cc1nccn1C)C(=O)c1ccc(NCc2ccc(C)o2)nc1,9.78
11,O=C(CCC1CCN(C(=O)c2csnn2)CC1)NCc1cccc(Cl)c1,-4.55
12,CC(C)N1CCC(C(=O)N2CCN(c3cccc(C(=O)O)c3)CC2)CC1,6.4
13,CCOCCn1nc(C)cc1C(=O)N1CC[C@](O)(CC)[C@H](O)C1,-3
14,CCn1ccnc1C1CCCN(c2nccc3ccccc23)C1 (configuration not stated),-2.74
15,Cc1c(C(C)NC2CSCCSC2)cnn1-c1ccc(F)cc1F (configuration not stated),-11.1
16,COc1ccc2c(C)c(C(=O)NCCCc3csc(N)n3)oc2c1,2.58
17,Cc1nc(-c2cccc(N3CCC(N4CCCC(C#N)C4)CC3)c2)cs1 (configuration not stated),6.22
18,O=C(Nc1ccc(F)c(Cl)c1)N1CCCN([C@H]2COC[C@@H]2O)CC1,-40.7
19,CCc1cc(N(C)CCc2noc(C)n2)nc(N2CCOCC2)n1,4.12
20,CC(C)CN(Cc1ccc(O)c(C(=O)O)c1)Cc1ccccn1,8.5
21,CCC(OC)C(=O)NCc1cc2n(n1)CCCN(C1CCCCC1)C2 (configuration not stated),5.3
22,CSc1ccc(C(C(=O)O)N2CCC(C(=O)N3CCCC3)CC2)cc1 (configuration not stated),-3.45
23,Cc1cccnc1NCCNc1cc(C(C)C)nc2ccnn12,-5.29

row,Structure (SMILES),cytotoxicity at 10 µM [%]
1,CCn1ccnc1C1CCN(Cc2c(F)cccc2F)CC1,-6.82
2,O=C1Nc2ccccc2C12CCCN(Cc1ccc3c(c1)OCCO3)C2 (configuration not stated),0.529
3,COCCC1(CO)CCCN(C(=O)c2cccnc2OC)C1 (configuration not stated),-47.8
4,CCn1c(Cn2cncn2)nnc1C1CCN(CCN)CC1,-0.111
5,CSc1ccc(CN(CCO)Cc2nccn2C)cc1,4.98
6,CN(C)C[C@@H]1CN(C(=O)c2cc(-c3ccccc3)n[nH]2)C[C@@H]1CO,-19.9
7,CCC(C)N(Cc1sccc1C)C(=O)c1cc(N)ccn1 (configuration not stated),9.8
8,CC(C)Oc1cccc(C(=O)C2CCCN(C(=O)c3ncn[nH]3)C2)c1 (configuration not stated),-7.53
9,O=C1NCC2(CCCN(Cc3ccc(Cl)s3)C2)Oc2ccccc21 (configuration not stated),8.69
10,CO[C@@H]1CC[C@@H](N(C)C(=O)COc2ccc(F)cc2)[C@H]1O,8.47
11,COc1cccc(C(=O)N2CCN(Cc3nc(C(C)C)no3)CC2)c1,-18.7
12,Cc1cc(NC(=O)CN2CCc3cncnc3C2)on1,-17.6
13,COc1ncccc1NC(=O)C1CCOCC1,-29.8
14,COc1ncccc1CNC(=O)Nc1cccnc1N1CCCC1,-10.4
15,Cn1cnc2c1CCN(Cc1noc(-c3ccccc3)n1)C2,-1.96
16,O=C(O)c1cc(S(=O)(=O)Nc2cc(F)ccc2F)cc2c1OCCO2,-7.42
17,CS(=O)(=O)CCC(=O)Nc1cnn(-c2ccccc2Cl)c1,-6.66
18,Cc1nn(CC(C)C)c(N(C)C)c1CNCc1cccnc1N(C)C,-7.71
19,NC(=O)c1ccc(S(=O)(=O)NC(=O)COc2ccc3c(c2)CCC3)cc1,-2.27
20,CC(C)N1CCN(C(=O)Nc2cnn(CC(N)=O)c2)CC1,-12.2
21,Cc1cccc(C(=O)NC(CN2CCCC2=O)c2ccccc2)n1 (configuration not stated),-9.16
22,CN(CC(=O)N1CCCC1Cn1cccn1)c1cnccn1 (configuration not stated),-5.1
23,O=C(c1cccc2c1OCO2)N1CCCC1c1noc(C2CC2)n1 (configuration not stated),-23.2

row,Structure (SMILES),cytotoxicity at 10 µM [%]
1,O=C(NS(=O)(=O)c1ccc2c(c1)OCCO2)c1ccc(Br)cc1F,0.553
2,Cc1nc(CN2CCOC(CNc3cccnn3)C2)oc1C (configuration not stated),-7.94
3,COC(=O)c1cccn1C1CCN(CC(=O)NC2CCCCC2)CC1,-8.21
4,O=C(CCSc1ccc(F)cc1)NS(=O)(=O)c1ccc2c(c1)OCCO2,2.36
5,Cc1ccc(C)c(CSc2nnc(C(N)Cc3ccccc3)o2)c1 (configuration not stated),-0.431
6,O=C(c1cccnc1N1CCN(CCO)CC1)N1CCCC1,-1.32
7,CC(NCc1ccc(OCC(N)=O)cc1)c1ccc(Cl)cc1 (configuration not stated),11.2
8,Clc1ccccc1CN1CCc2nc(C3CCCCN3)ncc2C1 (configuration not stated),-3.12
9,CN(C)Cc1cnc2n1CCN(C(=O)NC1CCCC1)CC2,-3.77
10,COCC(=O)N1CCC2(CC1)C(=O)N(Cc1cccnc1)CCN2C,0.964
11,CC(C)OCCCN(Cc1ccncc1)Cc1cccc(F)c1,-15.6
12,CN(Cc1cn2c(n1)CN(Cc1nccs1)CC2)Cc1ccco1,-77.2
13,OCCOCc1nnn2c1CN(c1ncccn1)CCC2,-10.5
14,CCN1C(=O)CC(c2ccccc2)C12CCN(CC1CCOCC1)CC2 (configuration not stated),3.06
15,CN(C)C(=O)N[C@H]1CN(C2CCOCC2)[C@@H]2CCCO[C@H]12,-1.86
16,O=C1COC2(CCN(C(=O)c3ccco3)CC2)CN1Cc1cccnc1,7.2
17,Cc1nc(C)c(C(C)NCc2cnc(N3CCOCC3)nc2)s1 (configuration not stated),-4.76
18,CC(C)=CCN1C(=O)[C@@H]2CC[C@H]1CN(C(=O)CCc1n[nH]c(C)c1C)C2,5.54
19,COCCN1CCN(C=C2NN=C(c3occc3C)O2)CC1,-49.4
20,NC(=O)c1cccnc1N1C[C@H]2CC[C@@H](C1)N(Cc1ccccn1)C2=O,7.94
